Laboratory results reported in ChEMBL document CHEMBL2150981, “Discovery and optimization of benzotriazine di-N-oxides targeting replicating and nonreplicating Mycobacterium tuberculosis” (J Med Chem, 2012).
≈ marks a conversion by molar mass, not a printed value.

What was measured:
[1] = tested on: Mycobacterium tuberculosis; assay: Antitubercular activity against Mycobacterium tuberculosis H37Rv isolate SRI after 5 days by resazurin-based microplate assay; format: functional; settings: 120 h
[2] = tested on: Mycobacterium tuberculosis; assay: Antitubercular activity against Mycobacterium tuberculosis H37Rv isolate ITR after 7 days by luminescence spectrometry; format: functional; settings: 168 h
[3] = tested on: Mycobacterium tuberculosis; assay: Antitubercular activity against Mycobacterium tuberculosis H37Rv incubated for 10 days in anaerobic condition followed by 48 hrs incubation in aerobic condition by LORA assay; format: functional
Vero = assay: (§1) Cytotoxicity against african green monkey Vero cells after 72 hrs by CellTiterGlo assay; settings: chlorocebus sabaeus, vero, 72 h
[4] = Selectivity index, ratio of CC50 for Vero cells to MIC90 for Mycobacterium tuberculosis H37Rv isolate SRI; format: functional
[5] = tested on: Mycobacterium tuberculosis; assay: Antitubercular activity against p-amino-salicyclic acid-resistant Mycobacterium tuberculosis ATCC 35821 after 5 days by resazurin-based microplate assay; format: functional; settings: ATCC 35821, 120 h
Outline: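 Mid-log cultures grown in 7H9 with glycerol, Tween-80 and ADC. Compounds in DMSO were tested two-fold from […] against ~10^5 CFU/mL, 37°C for 5 d. Resazurin was then added for a further 2 d, and fluorescence read at ex 530/em 590 with visual confirmation. MIC was the lowest concentration inhibiting 90% of growth. Final DMSO 0.625%; two-fold variation taken as assay error.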

[6] = as §1; settings: chlorocebus sabaeus, Vero cells

| SMILES | MIC90 [1] [µg/mL] | MIC90 [2] [µg/mL] | MIC90 [3] [µg/mL] | CC50 (Vero) [µg/mL] | Selectivity Index [4] | MIC90 [5] [µg/mL] | CC50 at 72 h [6] [µg/mL] |
| --- | --- | --- | --- | --- | --- | --- | --- |
| COC(=O)/C=C/n1ccnc1[N+](=O)[O-] | 10 (≈ 50.7 µM) | 29 (≈ 147 µM) | 3.3 (≈ 16.7 µM) | 16 (≈ 81.2 µM) | 1.6 |  |  |
| CSc1c(C)[n+]([O-])c2ccccc2[n+]1[O-] | 10 (≈ 45 µM) | 28 (≈ 126 µM) | 9.4 (≈ 42.3 µM) | > 16 | >1.6 |  |  |
| COCCNC(=O)c1ccc2c(c1)[n+]([O-])c(C(C)=O)c(C)[n+]2[O-] | 10 (≈ 31.3 µM) | 27 (≈ 84.6 µM) | > 32 | > 16 | >1.6 |  |  |
| CC(C)(C)Nc1n[n+]([O-])c2ccccc2[n+]1[O-] | 1.2 (≈ 5.12 µM) | 1.9 (≈ 8.11 µM) | 0.82 (≈ 3.5 µM) | 8 (≈ 34.2 µM) | 6.4 | 1.2 (≈ 5.12 µM) |  |
| [O-][n+]1nc(NC2CCCCCC2)[n+]([O-])c2ccccc21 | 2.5 (≈ 9.11 µM) | 1.6 (≈ 5.83 µM) | 0.5 (≈ 1.82 µM) | 7.9 (≈ 28.8 µM) | 3.2 |  |  |
| CCCC(C)Nc1n[n+]([O-])c2ccccc2[n+]1[O-] (configuration not stated) | 5 (≈ 20.1 µM) | 1.9 (≈ 7.65 µM) | 0.99 (≈ 3.99 µM) | 26 (≈ 105 µM) | 5.3 |  |  |
| [H][C@]12C[C@]3([H])C[C@]([H])(C1)[C@H](Nc1n[n+]([O-])c4ccccc4[n+]1[O-])[C@]([H])(C2)C3 | 2.5 (≈ 8 µM) | 1.9 (≈ 6.08 µM) | 2.3 (≈ 7.36 µM) | 7.3 (≈ 23.4 µM) | 2.9 |  |  |
| COCC(C)Nc1n[n+]([O-])c2cc(F)ccc2[n+]1[O-] (configuration not stated) | 5 (≈ 18.6 µM) | 2 (≈ 7.46 µM) | 1.9 (≈ 7.08 µM) |  | 1.3 |  | 6.3 (≈ 23.5 µM) |
| COCC(C)Nc1n[n+]([O-])c2cc(Cl)ccc2[n+]1[O-] (configuration not stated) | 1.2 (≈ 4.21 µM) | 1.4 (≈ 4.92 µM) | 0.78 (≈ 2.74 µM) |  | 2.1 |  | 2.6 (≈ 9.13 µM) |
| CCNc1n[n+]([O-])c2cccc(C)c2[n+]1[O-] | 0.62 (≈ 2.82 µM) | 0.51 (≈ 2.32 µM) | 0.48 (≈ 2.18 µM) | 22 (≈ 99.9 µM) | 36 | 0.31 (≈ 1.41 µM) |  |
| [O-][n+]1nc(NC2CCC2)[n+]([O-])c2cc3c(cc21)CCC3 | 0.62 (≈ 2.28 µM) | 0.96 (≈ 3.53 µM) | 0.44 (≈ 1.62 µM) | 34 (≈ 125 µM) | 54 | 0.62 (≈ 2.28 µM) |  |
| CCNc1n[n+]([O-])c2cc(C)c(OC)cc2[n+]1[O-] |  | 3.5 (≈ 14 µM) | 2.5 (≈ 9.99 µM) | > 100 | >40 | 1.2 (≈ 4.8 µM) |  |
| COc1cc2c(cc1C)[n+]([O-])nc(N[C@@H]1C[C@H]3CC[C@@H]1C3)[n+]2[O-] | 5 (≈ 15.8 µM) | 5.6 (≈ 17.7 µM) | 3.5 (≈ 11.1 µM) | > 50 | >10 |  |  |
| [O-][n+]1nc(N2CCCC2)[n+]([O-])c2ccccc21 | 0.31 (≈ 1.33 µM) |  |  | 17 (≈ 73.2 µM) | 56 | 0.62 (≈ 2.67 µM) |  |
| [O-][n+]1nc(N2CCCCC2)[n+]([O-])c2cc3c(cc21)CCC3 | 0.62 (≈ 2.17 µM) | 0.4 (≈ 1.4 µM) | 0.49 (≈ 1.71 µM) | 21 (≈ 73.3 µM) | 13 | 0.31 (≈ 1.08 µM) |  |
| CN(C)c1n[n+]([O-])c2cc3c(cc2[n+]1[O-])CCC3 | 0.62 (≈ 2.52 µM) | 0.3 (≈ 1.22 µM) | 1.5 (≈ 6.09 µM) | 24 (≈ 97.5 µM) | 13 | 0.15 (≈ 0.609 µM) |  |
| CN(Cc1ccccc1)c1n[n+]([O-])c2cc3c(cc2[n+]1[O-])CCC3 | 0.31 (≈ 0.962 µM) | 0.15 (≈ 0.465 µM) | 0.41 (≈ 1.27 µM) | 17 (≈ 52.7 µM) | 53 | 0.07 (≈ 0.217 µM) |  |
| CN(CCc1ccccc1)c1n[n+]([O-])c2cc3c(cc2[n+]1[O-])CCC3 | 0.31 (≈ 0.922 µM) | 0.24 (≈ 0.713 µM) | 0.44 (≈ 1.31 µM) | 40 (≈ 119 µM) | 130 | 0.15 (≈ 0.446 µM) |  |
| O=S1(=O)CCN(c2n[n+]([O-])c3cc4c(cc3[n+]2[O-])CCC4)CC1 | 5 (≈ 14.9 µM) | 15 (≈ 44.6 µM) | 30 (≈ 89.2 µM) | 17 (≈ 50.5 µM) | 3.4 |  |  |
| CC1CCCCN1c1n[n+]([O-])c2cc3c(cc2[n+]1[O-])CCC3 (configuration not stated) | 1.2 (≈ 4 µM) | 0.66 (≈ 2.2 µM) | 0.47 (≈ 1.56 µM) | > 50 | >40 | 0.62 (≈ 2.06 µM) |  |
| CS(=O)(=O)N1CCN(c2n[n+]([O-])c3cc4c(cc3[n+]2[O-])CCC4)CC1 | 5 (≈ 13.7 µM) | 13 (≈ 35.6 µM) | 15 (≈ 41 µM) | > 50 | >10 |  |  |
| CCc1n[n+]([O-])c2ccccc2[n+]1[O-] | 5 (≈ 26.2 µM) | 3.7 (≈ 19.4 µM) | 0.97 (≈ 5.07 µM) | 38 (≈ 199 µM) | 7.6 |  |  |
| NNC(=O)c1ccncc1 [ISONIAZID] | 0.06 (≈ 0.438 µM) | 0.091 (≈ 0.664 µM) | > 20 | > 50 | >830 |  |  |
| O=C1CN(/N=C/c2ccc([N+](=O)[O-])o2)C(=O)N1 [NITROFURANTOIN] | 16 (≈ 67.2 µM) | 28 (≈ 118 µM) | 32 (≈ 134 µM) | 23 (≈ 96.6 µM) | 1.1 |  |  |
| CO[C@H]1/C=C/O[C@@]2(C)Oc3c(C)c(O)c4c(O)c(c(/C=N/N5CCN(C)CC5)c(O)c4c3C2=O)NC(=O)/C(C)=C\C=C\[C@H](C)[C@H](O)[C@@H](C)[C@@H](O)[C@@H](C)[C@H](OC(C)=O)[C@@H]1C [RIFAMPIN] | 0.003 (≈ 0.00365 µM) | 0.041 (≈ 0.0498 µM) | 2 (≈ 2.43 µM) | > 50 | >15000 |  |  |
| Nc1n[n+]([O-])c2ccccc2[n+]1[O-] [TIRAPAZAMINE] | 5 (≈ 28.1 µM) | 3.7 (≈ 20.8 µM) | 7.3 (≈ 41 µM) | 8 (≈ 44.9 µM) | 1.6 |  |  |
